According to ChEMBL document CHEMBL3272242, “Sulfamylurea hypoglycemic agents. 6. High-potency derivatives” (J Med Chem, 1976):
Activity calls are given as the source filed them. The rule behind the calls is not given here.

Columns and labels:
[1] = tested on: Rattus norvegicus; assay: Hypoglycemic activity in 18 to 24 hrs-fasted rat assessed as reduction in blood glucose at 15 mg/kg, ip measured after 1 hr relative to saline-treated control; type: functional; design: scale not given: the % may be the effect or the level left; conditions: route intraperitoneal
Summary of the method: (§1)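 Unanesthetized male Charles River rats (200–250 g), fasted 18–24 h, in groups of five or six. Single ip dose. Tail-vein blood drawn before dosing and 1 h after. Glucose measured by ferricyanide reduction micromethod on an autoanalyzer. Value is the percent fall in blood glucose at 1 h versus a saline-treated control group. Significance levels are p < 0.05, 0.01 and 0.001.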

[2] = tested on: Rattus norvegicus; assay: Hypoglycemic activity in 18 to 24 hrs-fasted rat assessed as reduction in blood glucose at 5 mg/kg, ip measured after 1 hr relative to saline-treated control; type: functional; design: scale not given: the % may be the effect or the level left; conditions: route intraperitoneal; summary of the method: as §1
[3] = tested on: Rattus norvegicus; assay: Hypoglycemic activity in 18 to 24 hrs-fasted rat assessed as reduction in blood glucose at 1 mg/kg, ip measured after 1 hr relative to saline-treated control; type: functional; design: scale not given: the % may be the effect or the level left; conditions: route intraperitoneal; summary of the method: as §1
[4] = tested on: Rattus norvegicus; assay: Hypoglycemic activity in 18 to 24 hrs-fasted rat assessed as reduction in blood glucose at 0.5 mg/kg, ip measured after 1 hr relative to saline-treated control; type: functional, organism-based; design: dose 0.5 mg/kg; summary of the method: as §1

Row | SMILES | Activity [1] [%] | Activity [2] [%] | other results
1 | O=C(NC[C@@H]1C[C@@H]2C=C[C@@H]1C2)NS(=O)(=O)N1CCC(CCNC(=O)c2cnsc2)CC1 (relative stereo) | 14 | – | –
2 | COc1ccc(Cl)cc1C(=O)NCCC1CCN(S(=O)(=O)NC(=O)NC23CC4CC(CC(C4)C2)C3)CC1 | – | 29 | –
3 | CCCn1cc(C(=O)NCCC2CCN(S(=O)(=O)NC(=O)NC[C@@H]3C[C@@H]4C=C[C@@H]3C4)CC2)c(=O)n(CC)c1=O.O (relative stereo) | – | 19 | –
4 | O=C(NC1CCCCC1)NS(=O)(=O)N1CCC(CCNC(=O)c2nsc3ccccc23)CC1 | 17 | – | –
5 | Cn1cccc(C(=O)NCCC2CCN(S(=O)(=O)NC(=O)NC[C@@H]3C[C@@H]4C=C[C@@H]3C4)CC2)c1=O (relative stereo) | 40 | – | Activity [3]: 19%
6 | COc1ccc2nccc(C(=O)NCCC3CCN(S(=O)(=O)NC(=O)NC[C@@H]4C[C@@H]5C=C[C@@H]4C5)CC3)c2c1 (relative stereo) | – | 10 | –
7 | O=C(NC[C@@H]1C[C@@H]2C=C[C@@H]1C2)NS(=O)(=O)N1CCC(CCNC(=O)c2cccc3c2OCCO3)CC1 | 40 | 11 | –
8 | COc1ncccc1C(=O)NCCC1CCN(S(=O)(=O)NC(=O)NC[C@@H]2C[C@@H]3CC[C@@H]2C3)CC1 (relative stereo) | – | 35 | –
9 | O=C(NC[C@@H]1C[C@@H]2C=C[C@@H]1C2)NS(=O)(=O)N1CCC(CCNC(=O)c2cscn2)CC1 (relative stereo) | 37 | – | –
10 | O.O=C(NC[C@@H]1C[C@@H]2C=C[C@@H]1C2)NS(=O)(=O)N1CCC(CCNC(=O)c2nc3ccccc3s2)CC1 (relative stereo) | 34 | 24 | Activity [3]: 14%
11 | COc1ccncc1C(=O)NCCC1CCN(S(=O)(=O)NC(=O)NC[C@@H]2C[C@@H]3C=C[C@@H]2C3)CC1 (relative stereo) | – | 14 | –
12 | Cn1cc(C(=O)NCCC2CCN(S(=O)(=O)NC(=O)NC[C@@H]3C[C@@H]4CC[C@@H]3C4)CC2)c(=O)n(C)c1=O.O (relative stereo) | – | 22 | –
13 | Cc1ncccc1C(=O)NCCC1CCN(S(=O)(=O)NC(=O)NC[C@@H]2C[C@@H]3C=C[C@@H]2C3)CC1.O (relative stereo) | – | 16 | –
14 | CC#N.O=C(NC[C@@H]1C[C@@H]2CC[C@@H]1O2)NS(=O)(=O)N1CCC(CCNC(=O)c2nc3ccccc3s2)CC1 (relative stereo) | 30 | – | –
15 | O=C(NC1CCCCC1)NS(=O)(=O)N1CCC(CCNC(=O)c2ccc3ccccc3n2)CC1 | – | 11 | –
16 | CC(=O)NCCC1CCN(S(=O)(=O)NC(=O)NC[C@@H]2C[C@@H]3C=C[C@@H]2C3)CC1 (relative stereo) | 25 | 18 | –
17 | COc1ccc(Cl)cc1C(=O)NCCC1CCN(S(=O)(=O)NC(=O)NC[C@@H]2C[C@@H]3C=C[C@@H]2C3)CC1 (relative stereo) | – | 37 | Activity [3]: 27%
18 | COc1ncccc1C(=O)NCCC1CCN(S(=O)(=O)NC(=O)NCC2CCCCO2)CC1 (configuration not stated) | – | 12 | –
19 | O=C(NC1CCCCC1)NS(=O)(=O)N1CCC(CCNC(=O)C(F)(F)F)CC1 | – | 13 | –
20 | O=C(NC1CCCCC1)NS(=O)(=O)N1CCC(CCNC(=O)c2cccc3cccnc23)CC1 | – | 37 | Activity [3]: 29%

Row | SMILES | Activity [1] [%] | Activity [2] [%] | other results
21 | COc1ccc(Cl)cc1C(=O)NCC1CCN(S(=O)(=O)NC(=O)NC[C@@H]2C[C@@H]3C=C[C@@H]2C3)CC1 (relative stereo) | – | 15 | –
22 | COc1ncccc1C(=O)NCCC1CCN(S(=O)(=O)NC(=O)NC23CC4CC(CC(C4)C2)C3)CC1 | – | 25 | Activity [3]: 12%
23 | COc1ccc(Cl)cc1C(=O)NCCC1CCN(S(=O)(=O)NC(=O)NN2CCCCCC2)CC1 | – | 36 | –
24 | O=C(NC[C@@H]1C[C@@H]2CC[C@@H]1O2)NS(=O)(=O)N1CCC(CCNC(=O)C2Oc3ccccc3O2)CC1 (relative stereo) | 38 | 15 | –
25 | O=C(NC[C@@H]1C[C@@H]2C=C[C@@H]1C2)NS(=O)(=O)N1CCC(CCNC(=O)c2cc(Cl)ccn2)CC1 (relative stereo) | 46 | 32 | Activity [3]: 16%
26 | COc1ncccc1C(=O)NCCC1CCN(S(=O)(=O)NC(=O)NCC2CCCO2)CC1 (configuration not stated) | – | 16 | –
27 | Cn1cc(C(=O)NCCC2CCN(S(=O)(=O)NC(=O)NC34CC5CC(CC(C5)C3)C4)CC2)c(=O)n(C)c1=O.O | – | 27 | –
28 | COc1ccc(Cl)cc1C(=O)NCCC1CCN(S(=O)(=O)NC(=O)NC[C@H]2C[C@@H]3CC[C@@H]2O3)CC1.O (relative stereo) | – | 27 | –
29 | COc1ncccc1C(=O)NCCC1CCN(S(=O)(=O)NC(=O)NC[C@@H]2C[C@@H]3CC[C@@H]2O3)CC1 (relative stereo) | – | 34 | –
30 | O=C(NC1CCCCC1)NS(=O)(=O)N1CCC(CCNC(=O)c2ccc3c(c2)OCO3)CC1 | 17 | – | –
31 | COc1ccc(Cl)cc1C(=O)NCC1CCN(S(=O)(=O)NC(=O)NC2CCCCC2)CC1.O | – | 20 | –
32 | CSc1ccc(C(F)(F)F)cc1C(=O)NCCC1CCN(S(=O)(=O)NC(=O)NC2CCCCC2)CC1 | 24 | – | –
33 | COc1ccc2nccc(C(=O)NCCC3CCN(S(=O)(=O)NC(=O)NC4CCCCC4)CC3)c2c1.O | – | 15 | –
34 | O=C(NC1CCCCC1)NS(=O)(=O)N1CCC(CCNC(=O)C2Oc3ccccc3O2)CC1 | – | 8 | –
35 | COc1ncccc1C(=O)NCCC1CCN(S(=O)(=O)NC(=O)NC2CCCCC2)CC1 | 35 | 33 | Activity [3]: 22%
36 | Cc1cccc(C(=O)NCCC2CCN(S(=O)(=O)NC(=O)NC[C@@H]3C[C@@H]4C=C[C@@H]3C4)CC2)n1 (relative stereo) | – | 20 | –
37 | Cc1ncsc1C(=O)NCCC1CCN(S(=O)(=O)NC(=O)NC[C@@H]2C[C@@H]3C=C[C@@H]2C3)CC1 (relative stereo) | 25 | 11 | –
38 | COc1ncccc1C(=O)NCCC1CCN(S(=O)(=O)NC(=O)NC[C@H]2C[C@@H]3C=C[C@@H]2C3)CC1 (relative stereo) | – | 20 | –
39 | CCCNC(=O)NS(=O)(=O)N1CCC(CCNC(=O)c2cccc3c2OCCO3)CC1 | 25 | – | –
40 | CCOCCNC(=O)NS(=O)(=O)N1CCC(CCNC(=O)c2cccnc2OC)CC1 | – | 7 | –

Row | SMILES | Activity [1] [%] | Activity [2] [%] | other results
41 | CCCCCCNC(=O)NS(=O)(=O)N1CCC(CNC(=O)c2cc(Cl)ccc2OC)CC1 | – | 17 | –
42 | O=C(NC1CCCCC1)NS(=O)(=O)N1CCC(CCNC(=O)c2csnn2)CC1 | – | 19 | –
43 | COc1ccc(Cl)cc1C(=O)NCCC1CCN(S(=O)(=O)NC(=O)NC2CCCCC2)CC1 | – | 25 | Activity [3]: 39%
44 | CCCCn1cc(C(=O)NCCC2CCN(S(=O)(=O)NC(=O)NC[C@@H]3C[C@@H]4C=C[C@@H]3C4)CC2)c(=O)n(CCCC)c1=O (relative stereo) | – | 12 | –
45 | COc1ccc(C(=O)NCCC2CCN(S(=O)(=O)NC(=O)NC[C@@H]3C[C@@H]4C=C[C@@H]3C4)CC2)cn1 (relative stereo) | 32 | 11 | –
46 | COc1ccc(NC(=O)NS(=O)(=O)N2CCC(CCNC(=O)c3cc(Cl)ccc3OC)CC2)cc1.O | – | 27 | –
47 | Cc1ncccc1C(=O)NCCC1CCN(S(=O)(=O)NC(=O)NC2CCCCC2)CC1 | – | 16 | –
48 | O=C(NC[C@@H]1C[C@@H]2C=C[C@@H]1C2)NS(=O)(=O)N1CCC(CCNC(=O)c2ccc3ccccc3n2)CC1 (relative stereo) | – | 21 | –
49 | O.O=C(NC1CCCCC1)NS(=O)(=O)N1CCC(CCNC(=O)c2ccnc3ccccc23)CC1 | – | 16 | –
50 | COc1ccc(Cl)cc1C(=O)NCCC1CCN(S(=O)(=O)NC(=O)NC[C@@H]2C[C@@H]3CC[C@@H]2O3)CC1 (relative stereo) | – | 30 | –
51 | O=C(NC1CCCCC1)NS(=O)(=O)N1CCC(CCNC(=O)c2cccc3c2OCCO3)CC1 | 42 | 34 | –
52 | COc1ncc(Cl)cc1C(=O)NCCC1CCN(S(=O)(=O)NC(=O)NC[C@@H]2C[C@@H]3C=C[C@@H]2C3)CC1.O (relative stereo) | – | – | Activity [4]: inactive; Activity [3]: 20%
53 | CCCNC(=O)NS(=O)(=O)N1CCC(CCNC(=O)c2cc(C(F)(F)F)nn2C)CC1 | – | 11 | –
54 | O.O=C(NC[C@@H]1C[C@@H]2C=C[C@@H]1C2)NS(=O)(=O)N1CCC(CCNC(=O)c2cccc3cccnc23)CC1 (relative stereo) | – | 34 | Activity [3]: 32%
55 | Cn1cc(C(=O)NCCC2CCN(S(=O)(=O)NC(=O)NC3CCCCC3)CC2)c(=O)n(C)c1=O | 15 | – | –
56 | O=C(NC[C@@H]1C[C@@H]2C=C[C@@H]1C2)NS(=O)(=O)N1CCC(CCNC(=O)C(F)(F)F)CC1 (relative stereo) | – | 22 | –
57 | Cn1cc(C(=O)NCCC2CCN(S(=O)(=O)NC(=O)NC[C@@H]3C[C@@H]4C=C[C@@H]3C4)CC2)c(=O)n(C)c1=O (relative stereo) | 32 | 23 | Activity [3]: 12%
58 | O=C(NC[C@@H]1C[C@@H]2CC[C@@H]1O2)NS(=O)(=O)N1CCC(CCNC(=O)c2cccc3c2OCCO3)CC1 (relative stereo) | 13 | 15 | –
59 | COc1ncccc1C(=O)NCCC1CCN(S(=O)(=O)NC(=O)NC[C@H]2C[C@@H]3CC[C@@H]2O3)CC1 (relative stereo) | – | 14 | –
60 | O=C(NC[C@@H]1C[C@@H]2C=C[C@@H]1C2)NS(=O)(=O)N1CCC(CCNC(=O)c2cnccc2Cl)CC1 (relative stereo) | 12 | – | –
